The record followed here is ChEMBL document CHEMBL2380254, “Optimization of tocotrienols as antiproliferative and antimigratory leads” (Eur J Med Chem, 2013).

Some results are limits rather than exact numbers.

One assay relates to OVCAR-8. Briefly: Growth inhibition of human OVCAR8 cells assessed as cell growth at 10 uM after 48 hrs by sulforhodamine B assay. The format is functional. The following applies: OVCAR-8, 48 h, read-out: Activity. The method, boiled down:
(§1)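 Single-dose NCI-60 screen: adherent cells in RPMI 1640 with 5% FBS were exposed to 10 µM for 48 h at 37 °C after a 24 h preincubation. They were fixed in situ with cold TCA (10% final), stained with 0.4% SRB in 1% acetic acid, solubilized in 10 mM Tris base, and read at 515 nm. Percent growth was taken relative to time-zero and control plates.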

In the next assay the test system is KM12. Put plainly: Growth inhibition of human KM12 cells assessed as cell growth at 10 uM after 48 hrs by sulforhodamine B assay. The format is functional. The following applies: KM12, 48 h, read-out: Activity. An outline of the steps: (§2)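 NCI-60 single-dose screen at 10 µM: cells in RPMI 1640 with 5% FBS, preincubated 24 h, then exposed 48 h at 37 °C. TCA fixation (16% final for suspension cells), SRB staining, absorbance 515 nm. Percent growth relative to time-zero and untreated control plates; negative values indicate cell kill.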

A further assay deals with HL-60(TB). Put plainly: Growth inhibition of human HL-60(TB) cells assessed as cell growth at 10 uM after 48 hrs by sulforhodamine B assay. The assay is classed as functional. The following applies: HL-60, 48 h, read-out: Activity. An outline of the steps:
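NCI-60 single-dose screen run at 10 µM on HL-60(TB) suspension cells in RPMI 1640 with 5% FBS and 2 mM L-glutamine. Cells were preincubated for 24 h, with a time-zero plate fixed then. Exposure lasted 48 h at 37 °C. Settled cells were fixed with TCA (16% final), stained with SRB and read at 515 nm. Percent growth is relative to control and T0.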

Assay [1] can be described thus: Growth inhibition of human HCC2998 cells assessed as cell growth at 10 uM after 48 hrs by sulforhodamine B assay. The format is functional. Conditions: HCC 2998, 48 h, read-out: Activity. An outline of the steps:
as §2
On the technique in general: Sulforhodamine B stains cellular protein and so reports cell mass.

The subject of another assay is A549. Briefly: Growth inhibition of human A549/ATCC cells assessed as cell growth at 10 uM after 48 hrs by sulforhodamine B assay. The assay is classed as functional. Conditions: A549, 48 h, read-out: Activity. An outline of the steps:
as §2

The subject of a further assay is MCF7. Put plainly: Antiproliferative activity against human MCF7 cells by MTT assay. The assay is classed as functional, cell-based. The method, boiled down: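 Cells plated at 8 × 10^3/well (MDA-MB-231) or 10^4/well (MCF7) in 96-well plates. Compounds fed in media with 5% FBS (MDA-MB-231) or 1% FBS (MCF7). MTT read-out of viable cells.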
Another assay concerns SNB-75. Briefly: Growth inhibition of human SNB75 cells assessed as cell growth at 10 uM after 48 hrs by sulforhodamine B assay. The assay is classed as functional. Conditions: SNB-75, 48 h, read-out: Activity. An outline of the steps: (§3)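 Single-dose NCI-60 test at 10 µM. Cells were grown in RPMI 1640 with 5% FBS and 2 mM L-glutamine, preincubated 24 h, with T0 plates TCA-fixed. Exposure was 48 h at 37 °C, 5% CO2. Cells were fixed with cold TCA (final 10%, 4 °C, 60 min), stained with SRB and read at 515 nm. Percent growth was taken relative to T0 and untreated control; negative values denote cell kill.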

The test system of a further assay is ACHN. Briefly: Growth inhibition of human ACHN cells assessed as cell growth at 10 uM after 48 hrs by sulforhodamine B assay. The format is functional. Conditions: read-out: Activity. The method, boiled down: as §2
The next assay relates to SNB-19. Put plainly: Growth inhibition of human SNB19 cells assessed as cell growth at 10 uM after 48 hrs by sulforhodamine B assay. The format is functional. Conditions: SNB-19, 48 h, read-out: Activity. An outline of the steps: as §3
A further assay deals with NCI-H460. Briefly: Growth inhibition of human NCI-H460 cells assessed as cell growth at 10 uM after 48 hrs by sulforhodamine B assay. Conditions: NCI-H460, 48 h, read-out: Activity. The assay is classed as functional. The method, boiled down:
as §1

The test system of another assay is NCI-H322M. Put plainly: Growth inhibition of human NCI-H322M cells assessed as cell growth at 10 uM after 48 hrs by sulforhodamine B assay. The format is functional. Conditions: read-out: Activity. An outline of the steps: as §1
The next assay deals with SK-OV-3. Put plainly: Growth inhibition of human SKOV3 cells assessed as cell growth at 10 uM after 48 hrs by sulforhodamine B assay. The format is functional. Conditions: SK-OV-3, 48 h, read-out: Activity. The method, boiled down: as §3

Broadly, the IC50 is the concentration at which inhibition is half-maximal. Take `CC(C)=CCC/C(C)=C/CC/C(C)=C/CC[C@]1(C)CCc2c3c(c(C)c(C)c2O1)OCN(CCCCCCCCCCO)C3`: the growth at 10 µM with OVCAR-8 stood at 89.7%; with KM12, 89.1%; with HL-60(TB), 88%; in assay [1] it was 97.9%; with A549 it was 74.9%; with SNB-75, 91.4%. Besides, the growth at 10 µM in the assay on ACHN stood at 92.6%; in the assay with SNB-19, 95.7%; in the assay with NCI-H460, 75.5%; in the assay on NCI-H322M, 101%. For the same compound, in the assay on MCF7, it took 19.4 µM to reach half-maximal inhibition (IC50).

As to `COc1ccc(CCN2COc3c(C)c(C)c4c(c3C2)CC[C@@](C)(CC/C=C(\C)CC/C=C(\C)CCC=C(C)C)O4)cc1OC`, the growth at 10 µM came to 101% with OVCAR-8; 96.4% with KM12; 79.4% in the assay with HL-60(TB); 70.5% in assay [1]; 98.9% with A549; 82.8% in the assay on SNB-75. In addition, the growth at 10 µM came out at 95.8% in the assay with ACHN; 95.3% in the assay with SK-OV-3; 104% in the assay on SNB-19; 103% with NCI-H460; 101% with NCI-H322M. In addition, the IC50 in the assay on MCF7 was greater than 20 µM.

Turning to `COc1ccc(CCNCc2c(O)c(C)c(C)c3c2CC[C@@](C)(CC/C=C(\C)CC/C=C(\C)CCC=C(C)C)O3)cc1OC`, the growth at 10 µM was 66.8% in the assay with OVCAR-8; 60.1% in the assay on KM12; 77.7% with HL-60(TB); -25.9% in assay [1]; 91.8% with A549; 80.5% with SNB-75. Moreover, the growth at 10 µM with ACHN stood at 97.5%; in the assay with SK-OV-3 it was 105%; in the assay on SNB-19 it was 89.6%; in the assay on NCI-H460, 73.4%; in the assay with NCI-H322M, 95.6%.

Turning to `CC(C)=CCC/C(C)=C/CC/C(C)=C/CC[C@]1(C)CCc2cc(O)c(C)c(C)c2O1` [GAMMA-TOCOTRIENOL], the growth at 10 µM worked out at 112% in the assay on OVCAR-8; 107% with KM12; 86.5% with HL-60(TB); 115% in assay [1]; 105% in the assay on A549; 84.3% in the assay with SNB-75. The growth at 10 µM was determined as 100% in the assay with ACHN, 114% in the assay with SNB-19, 105% with NCI-H460 and 95.2% in the assay with NCI-H322M. Besides, in the assay with MCF7, it took 7.1 µM to reach half-maximal inhibition (IC50).

As to `CC(C)=CCC/C(C)=C/CC/C(C)=C/CC[C@]1(C)CCc2c(CNCCc3ccc(O)cc3)c(O)c(C)c(C)c2O1`, the growth at 10 µM with OVCAR-8 was determined as 84.8%; in the assay with KM12, 89.6%; in the assay on HL-60(TB), 84%; in [1], 57.7%; with A549, 94.2%; in the assay with SNB-75, 68.1%. Besides, the growth at 10 µM with ACHN worked out at 98.7%; in the assay on SK-OV-3, 102%; in the assay with SNB-19 it was 99.8%; in the assay on NCI-H460 it was 92.3%; in the assay on NCI-H322M, 100%.

As for `CC(C)=CCC/C(C)=C/CC/C(C)=C/CC[C@]1(C)CCc2c3c(cc(C)c2O1)OCN(CCCCCCCCCCCCO)C3`, the growth at 10 µM amounted to 11.7% in the assay with OVCAR-8; 61.1% with KM12; 27.6% in the assay on HL-60(TB); 68.7% in assay [1]; 47.6% with A549; 97.7% in the assay on SNB-75. Moreover, the growth at 10 µM in the assay with ACHN is 91.3%; in the assay with SNB-19, 92.7%; in the assay with NCI-H460, 48.2%; in the assay with NCI-H322M, 86%. This compound showed an IC50 with MCF7 greater than 20 µM.

For `CC(C)=CCC/C(C)=C/CC/C(C)=C/CC[C@]1(C)CCc2c3c(cc(C)c2O1)OCN(CCCCCCCCCCO)C3`, the growth at 10 µM with OVCAR-8 was determined as 74.6%; in the assay with KM12, 87.2%; in the assay with HL-60(TB), 62.7%; in [1] it was 98.5%; with A549, 59.9%; in the assay on SNB-75, 74.5%. The growth at 10 µM with ACHN came to 99.1%; in the assay with SNB-19, 98.9%; with NCI-H460, 91.6%; with NCI-H322M it was 104%. The compound further registered an IC50 in the assay on MCF7 of 4.6 µM.

As to `CC(C)=CCC/C(C)=C/CC/C(C)=C/CC[C@]1(C)CCc2c3c(c(C)c(C)c2O1)OCN(CCCCCCCCCCCCO)C3`, the growth at 10 µM in the assay with OVCAR-8 amounted to 100%; in the assay with KM12, 90.4%; in the assay with HL-60(TB), 95%; in assay [1], 102%; in the assay with A549 it was 86.5%; in the assay on SNB-75, 94.6%. The growth at 10 µM in the assay with ACHN turned out to be 105%; with SNB-19 it was 104%; in the assay on NCI-H460, 103%; with NCI-H322M it was 90.7%. Besides, the IC50 in the assay with MCF7 is greater than 20 µM.

Regarding `CC(C)=CCC/C(C)=C/CC/C(C)=C/CC[C@]1(C)CCc2c3c(c(C)c(C)c2O1)OCN(CCc1ccc(O)cc1)C3`, the growth at 10 µM in the assay with OVCAR-8 was determined as 42.1%; in the assay on KM12, 65.6%; in the assay on HL-60(TB) it was 72.3%; in assay [1], 23.3%; in the assay on A549, 92.8%; in the assay with SNB-75, 69.2%. For the same compound, the growth at 10 µM with ACHN was 99.8%; in the assay with SK-OV-3, 105%; in the assay with SNB-19, 94.1%; in the assay with NCI-H460 it was 62.4%; in the assay on NCI-H322M, 96%. In the assay on MCF7, this compound gave an IC50 of 10.6 µM.
